# From ChEMBL document CHEMBL4689842, “EUbOPEN Chemogenomics Library wave 1” (2021)
# System: U2OS
# Assay: Multiplex assay against U2OS
# Assay type: toxicity, cell-based
# Settings: human
# How it was run: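 Cells were classed with CellPathfinder machine-learning gating, first as Hoechst high-intensity objects or normal cells, then (normal cells) as healthy, pyknosed or fragmented nuclei, and finally (pyknosed cells) as mitotic or apoptotic. Staining of live cells at seeding used Hoechst33342, BioTracker Green Microtubule Cytoskeleton Dye, MitoTracker Red and Annexin V Alexa Fluor 680, with imaging on a CQ1 microscope at 37°C and 5% CO2 after compound addition. Tubulin, mitochondrial-mass and membrane-permeability phenotypes are per cents of healthy-nucleus cells.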
# [1] = 12 h, 1 µM, compound concentration 1 uM, replicate 1
# [2] = 12 h, 1 µM, compound concentration 1 uM, replicate 2
# [3] = 12 h, 10 µM, compound concentration 10 uM, replicate 1
# [4] = 12 h, 10 µM, compound concentration 10 uM, replicate 2
# [5] = 24 h, 1 µM, compound concentration 1 uM, replicate 1
# [6] = 24 h, 1 µM, compound concentration 1 uM, replicate 2
# [7] = 24 h, 10 µM, compound concentration 10 uM, replicate 1
# [8] = 24 h, 10 µM, compound concentration 10 uM, replicate 2
# [9] = 48 h, 1 µM, compound concentration 1 uM, replicate 1
# [10] = 48 h, 1 µM, compound concentration 1 uM, replicate 2
# [11] = 48 h, 10 µM, compound concentration 10 uM, replicate 1
# [12] = 48 h, 10 µM, compound concentration 10 uM, replicate 2
compound,measurement,setting,value
O=C(Nc1ccc(-n2nc(-c3cccnc3)cc2C(F)(F)F)cn1)c1ccc(-c2ccccc2)c(F)c1 [BI 2049],Population Apoptotic (%),[1],63%
same,Population Fragmented Nuclei (%),[1],12%
same,Population Healthy Nuclei (%),[1],74%
same,Population Hoechst High Intensity Objects (%),[1],12%
same,Population Membrane Permeable-Phenotype (%),[1],6%
same,Population Mitochondria Different-Phenotype (%),[1],10%
same,Population Mitotic Cells (%),[1],36%
same,Population Normal (%),[1],87%
same,Population Pyknosed Nuclei (%),[1],12%
same,Population Tubulin-Different-Phenotype (%),[1],12%
same,Total Cell Count,[1],99
same,Population Apoptotic (%),[2],50%
same,Population Fragmented Nuclei (%),[2],4%
same,Population Healthy Nuclei (%),[2],85%
same,Population Hoechst High Intensity Objects (%),[2],8%
same,Population Membrane Permeable-Phenotype (%),[2],3%
same,Population Mitochondria Different-Phenotype (%),[2],7%
same,Population Mitotic Cells (%),[2],50%
same,Population Normal (%),[2],91%
same,Population Pyknosed Nuclei (%),[2],9%
same,Population Tubulin-Different-Phenotype (%),[2],44%
same,Total Cell Count,[2],69
same,Population Apoptotic (%),[3],30%
same,Population Fragmented Nuclei (%),[3],13%
same,Population Healthy Nuclei (%),[3],69%
same,Population Hoechst High Intensity Objects (%),[3],9%
same,Population Membrane Permeable-Phenotype (%),[3],6%
same,Population Mitochondria Different-Phenotype (%),[3],24%
same,Population Mitotic Cells (%),[3],70%
same,Population Normal (%),[3],90%
same,Population Pyknosed Nuclei (%),[3],17%
same,Population Tubulin-Different-Phenotype (%),[3],35%
same,Total Cell Count,[3],129
same,Population Apoptotic (%),[4],0%
same,Population Fragmented Nuclei (%),[4],18%
same,Population Healthy Nuclei (%),[4],81%
same,Population Hoechst High Intensity Objects (%),[4],6%
same,Population Membrane Permeable-Phenotype (%),[4],4%
same,Population Mitochondria Different-Phenotype (%),[4],12%
same,Population Mitotic Cells (%),[4],0%
same,Population Normal (%),[4],93%
same,Population Pyknosed Nuclei (%),[4],0%
same,Population Tubulin-Different-Phenotype (%),[4],8%
same,Total Cell Count,[4],65
same,Population Apoptotic (%),[5],60%
same,Population Fragmented Nuclei (%),[5],8%
same,Population Healthy Nuclei (%),[5],79%
same,Population Hoechst High Intensity Objects (%),[5],5%
same,Population Membrane Permeable-Phenotype (%),[5],3%
same,Population Mitochondria Different-Phenotype (%),[5],6%
same,Population Mitotic Cells (%),[5],40%
same,Population Normal (%),[5],94%
same,Population Pyknosed Nuclei (%),[5],11%
same,Population Tubulin-Different-Phenotype (%),[5],13%
same,Total Cell Count,[5],136
same,Population Apoptotic (%),[6],25%
same,Population Fragmented Nuclei (%),[6],7%
same,Population Healthy Nuclei (%),[6],83%
same,Population Hoechst High Intensity Objects (%),[6],7%
same,Population Membrane Permeable-Phenotype (%),[6],4%
same,Population Mitochondria Different-Phenotype (%),[6],9%
same,Population Mitotic Cells (%),[6],75%
same,Population Normal (%),[6],92%
same,Population Pyknosed Nuclei (%),[6],8%
same,Population Tubulin-Different-Phenotype (%),[6],37%
same,Total Cell Count,[6],96
same,Population Apoptotic (%),[7],34%
same,Population Fragmented Nuclei (%),[7],10%
same,Population Healthy Nuclei (%),[7],71%
same,Population Hoechst High Intensity Objects (%),[7],5%
same,Population Membrane Permeable-Phenotype (%),[7],6%
same,Population Mitochondria Different-Phenotype (%),[7],21%
same,Population Mitotic Cells (%),[7],65%
same,Population Normal (%),[7],94%
same,Population Pyknosed Nuclei (%),[7],18%
same,Population Tubulin-Different-Phenotype (%),[7],19%
same,Total Cell Count,[7],135
same,Population Apoptotic (%),[8],0%
same,Population Fragmented Nuclei (%),[8],11%
same,Population Healthy Nuclei (%),[8],84%
same,Population Hoechst High Intensity Objects (%),[8],3%
same,Population Membrane Permeable-Phenotype (%),[8],4%
same,Population Mitochondria Different-Phenotype (%),[8],13%
same,Population Mitotic Cells (%),[8],100%
same,Population Normal (%),[8],96%
same,Population Pyknosed Nuclei (%),[8],3%
same,Population Tubulin-Different-Phenotype (%),[8],10%
same,Total Cell Count,[8],82
same,Population Apoptotic (%),[9],33%
same,Population Fragmented Nuclei (%),[9],9%
same,Population Healthy Nuclei (%),[9],82%
same,Population Hoechst High Intensity Objects (%),[9],5%
same,Population Mitochondria Different-Phenotype (%),[9],12%
same,Population Mitotic Cells (%),[9],66%
same,Population Normal (%),[9],94%
same,Population Pyknosed Nuclei (%),[9],7%
same,Population Tubulin-Different-Phenotype (%),[9],10%
same,Total Cell Count,[9],200
same,Population Apoptotic (%),[10],22%
same,Population Fragmented Nuclei (%),[10],2%
same,Population Healthy Nuclei (%),[10],91%
same,Population Hoechst High Intensity Objects (%),[10],3%
same,Population Membrane Permeable-Phenotype (%),[10],1%
same,Population Mitochondria Different-Phenotype (%),[10],10%
same,Population Mitotic Cells (%),[10],77%
same,Population Normal (%),[10],96%
same,Population Pyknosed Nuclei (%),[10],6%
same,Population Tubulin-Different-Phenotype (%),[10],41%
same,Total Cell Count,[10],146
same,Population Apoptotic (%),[11],63%
same,Population Fragmented Nuclei (%),[11],8%
same,Population Healthy Nuclei (%),[11],74%
same,Population Hoechst High Intensity Objects (%),[11],3%
same,Population Membrane Permeable-Phenotype (%),[11],7%
same,Population Mitochondria Different-Phenotype (%),[11],13%
same,Population Mitotic Cells (%),[11],36%
same,Population Normal (%),[11],96%
same,Population Pyknosed Nuclei (%),[11],17%
same,Population Tubulin-Different-Phenotype (%),[11],11%
same,Total Cell Count,[11],181
same,Population Apoptotic (%),[12],11%
same,Population Fragmented Nuclei (%),[12],7%
same,Population Healthy Nuclei (%),[12],85%
same,Population Hoechst High Intensity Objects (%),[12],2%
same,Population Membrane Permeable-Phenotype (%),[12],3%
same,Population Mitochondria Different-Phenotype (%),[12],11%
same,Population Mitotic Cells (%),[12],88%
same,Population Normal (%),[12],97%
same,Population Pyknosed Nuclei (%),[12],7%
same,Population Tubulin-Different-Phenotype (%),[12],6%
same,Total Cell Count,[12],128
CCCS(=O)(=O)c1nc(NC2CC2)cc(-c2ccc3c(ccn3C3CC(C)(C)NC(C)(C)C3)c2)n1,Population Apoptotic (%),[1],39%
same,Population Fragmented Nuclei (%),[1],16%
same,Population Healthy Nuclei (%),[1],62%
same,Population Hoechst High Intensity Objects (%),[1],6%
same,Population Membrane Permeable-Phenotype (%),[1],8%
same,Population Mitochondria Different-Phenotype (%),[1],30%
same,Population Mitotic Cells (%),[1],60%
same,Population Normal (%),[1],93%
same,Population Pyknosed Nuclei (%),[1],21%
same,Population Tubulin-Different-Phenotype (%),[1],24%
same,Total Cell Count,[1],588
same,Population Apoptotic (%),[2],38%
same,Population Fragmented Nuclei (%),[2],14%
same,Population Healthy Nuclei (%),[2],71%
same,Population Hoechst High Intensity Objects (%),[2],5%
same,Population Membrane Permeable-Phenotype (%),[2],5%
same,Population Mitochondria Different-Phenotype (%),[2],41%
same,Population Mitotic Cells (%),[2],61%
same,Population Normal (%),[2],94%
same,Population Pyknosed Nuclei (%),[2],13%
same,Population Tubulin-Different-Phenotype (%),[2],29%
same,Total Cell Count,[2],1044
same,Population Apoptotic (%),[3],86%
same,Population Fragmented Nuclei (%),[3],83%
same,Population Healthy Nuclei (%),[3],0%
same,Population Hoechst High Intensity Objects (%),[3],6%
same,Population Membrane Permeable-Phenotype (%),[3],0%
same,Population Mitochondria Different-Phenotype (%),[3],0%
same,Population Mitotic Cells (%),[3],13%
same,Population Normal (%),[3],93%
same,Population Pyknosed Nuclei (%),[3],16%
same,Population Tubulin-Different-Phenotype (%),[3],0%
same,Total Cell Count,[3],142
same,Population Apoptotic (%),[4],92%
same,Population Fragmented Nuclei (%),[4],75%
same,Population Healthy Nuclei (%),[4],4%
same,Population Hoechst High Intensity Objects (%),[4],7%
same,Population Membrane Permeable-Phenotype (%),[4],100%
same,Population Mitochondria Different-Phenotype (%),[4],38%
same,Population Mitotic Cells (%),[4],7%
same,Population Normal (%),[4],92%
same,Population Pyknosed Nuclei (%),[4],19%
same,Population Tubulin-Different-Phenotype (%),[4],84%
same,Total Cell Count,[4],101
same,Population Apoptotic (%),[5],50%
same,Population Fragmented Nuclei (%),[5],16%
same,Population Healthy Nuclei (%),[5],67%
same,Population Hoechst High Intensity Objects (%),[5],10%
same,Population Membrane Permeable-Phenotype (%),[5],5%
same,Population Mitotic Cells (%),[5],50%
same,Population Normal (%),[5],89%
same,Population Pyknosed Nuclei (%),[5],16%
same,Population Tubulin-Different-Phenotype (%),[5],9%
same,Total Cell Count,[5],749
same,Population Apoptotic (%),[6],22%
same,Population Fragmented Nuclei (%),[6],15%
same,Population Healthy Nuclei (%),[6],66%
same,Population Hoechst High Intensity Objects (%),[6],5%
same,Population Membrane Permeable-Phenotype (%),[6],10%
same,Population Mitochondria Different-Phenotype (%),[6],21%
same,Population Mitotic Cells (%),[6],77%
same,Population Normal (%),[6],94%
same,Population Pyknosed Nuclei (%),[6],18%
same,Population Tubulin-Different-Phenotype (%),[6],29%
same,Total Cell Count,[6],1113
same,Population Apoptotic (%),[7],86%
same,Population Fragmented Nuclei (%),[7],80%
same,Population Healthy Nuclei (%),[7],0%
same,Population Hoechst High Intensity Objects (%),[7],6%
same,Population Membrane Permeable-Phenotype (%),[7],100%
same,Population Mitochondria Different-Phenotype (%),[7],25%
same,Population Mitotic Cells (%),[7],13%
same,Population Normal (%),[7],93%
same,Population Pyknosed Nuclei (%),[7],18%
same,Population Tubulin-Different-Phenotype (%),[7],100%
same,Total Cell Count,[7],151
same,Population Apoptotic (%),[8],90%
same,Population Fragmented Nuclei (%),[8],73%
same,Population Healthy Nuclei (%),[8],10%
same,Population Hoechst High Intensity Objects (%),[8],7%
same,Population Membrane Permeable-Phenotype (%),[8],96%
same,Population Mitochondria Different-Phenotype (%),[8],75%
same,Population Mitotic Cells (%),[8],10%
same,Population Normal (%),[8],92%
same,Population Pyknosed Nuclei (%),[8],15%
same,Population Tubulin-Different-Phenotype (%),[8],96%
same,Total Cell Count,[8],104
same,Population Apoptotic (%),[9],37%
same,Population Fragmented Nuclei (%),[9],16%
same,Population Healthy Nuclei (%),[9],69%
same,Population Hoechst High Intensity Objects (%),[9],6%
same,Population Membrane Permeable-Phenotype (%),[9],5%
same,Population Mitochondria Different-Phenotype (%),[9],15%
same,Population Mitotic Cells (%),[9],62%
same,Population Normal (%),[9],93%
same,Population Pyknosed Nuclei (%),[9],14%
same,Population Tubulin-Different-Phenotype (%),[9],14%
same,Total Cell Count,[9],831
same,Population Apoptotic (%),[10],58%
same,Population Fragmented Nuclei (%),[10],11%
same,Population Healthy Nuclei (%),[10],68%
same,Population Hoechst High Intensity Objects (%),[10],8%
same,Population Membrane Permeable-Phenotype (%),[10],24%
same,Population Mitochondria Different-Phenotype (%),[10],17%
same,Population Mitotic Cells (%),[10],41%
same,Population Normal (%),[10],91%
same,Population Pyknosed Nuclei (%),[10],20%
same,Population Tubulin-Different-Phenotype (%),[10],23%
same,Total Cell Count,[10],1197
same,Population Apoptotic (%),[11],90%
same,Population Fragmented Nuclei (%),[11],81%
same,Population Healthy Nuclei (%),[11],1%
same,Population Hoechst High Intensity Objects (%),[11],7%
same,Population Membrane Permeable-Phenotype (%),[11],100%
same,Population Mitochondria Different-Phenotype (%),[11],37%
same,Population Mitotic Cells (%),[11],9%
same,Population Normal (%),[11],92%
same,Population Pyknosed Nuclei (%),[11],16%
same,Population Tubulin-Different-Phenotype (%),[11],75%
same,Total Cell Count,[11],198
same,Population Apoptotic (%),[12],80%
same,Population Fragmented Nuclei (%),[12],73%
same,Population Healthy Nuclei (%),[12],15%
same,Population Hoechst High Intensity Objects (%),[12],8%
same,Population Membrane Permeable-Phenotype (%),[12],97%
same,Population Mitochondria Different-Phenotype (%),[12],81%
same,Population Mitotic Cells (%),[12],19%
same,Population Normal (%),[12],91%
same,Population Pyknosed Nuclei (%),[12],10%
same,Population Tubulin-Different-Phenotype (%),[12],94%
same,Total Cell Count,[12],131
